This note sets out measurements from ChEMBL document CHEMBL1949524, “Chiral indolo[3,2-f][3]benzazecine-type dopamine receptor antagonists: synthesis and activity of racemic and enantiopure derivatives” (J Med Chem, 2011).

pKi: −log10 of the molar value. Active and inactive are the calls of the source. The rule behind the calls is not given here.

In one assay the target is D(3) dopamine receptor (Homo sapiens, UniProt P35462). The assay can be described thus: Displacement of [3H]spiperone from human dopamine D3 receptor expressed in human HEK293 cells. The format is cell-based. The essentials:
(§1)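 Radioligand binding at human receptors, with Ki as the read-out. Ki is the mean (±SEM) of two to three experiments, each run in triplicate.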

The target in assay [1] is T1, D(1A) dopamine receptor (Homo sapiens, UniProt P21728). Kind of assay: Displacement of [3H]SCH23390 from human dopamine D1 receptor expressed in human HEK293 cells. The format is cell-based. Put shortly: as §1
T1 sequence (P21728 whole entry): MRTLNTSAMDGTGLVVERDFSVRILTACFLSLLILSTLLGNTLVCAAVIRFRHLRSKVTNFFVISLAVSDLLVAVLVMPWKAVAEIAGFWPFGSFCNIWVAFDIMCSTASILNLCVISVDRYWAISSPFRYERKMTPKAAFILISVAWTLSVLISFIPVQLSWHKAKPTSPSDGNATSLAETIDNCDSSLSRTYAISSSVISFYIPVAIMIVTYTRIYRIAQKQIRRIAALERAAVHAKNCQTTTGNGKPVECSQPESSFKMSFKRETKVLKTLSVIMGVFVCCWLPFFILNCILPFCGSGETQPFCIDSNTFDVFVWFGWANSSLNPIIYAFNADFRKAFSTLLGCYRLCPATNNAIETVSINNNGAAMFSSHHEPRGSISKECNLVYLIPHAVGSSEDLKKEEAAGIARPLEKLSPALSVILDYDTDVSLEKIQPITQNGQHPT
In general terms: In a radioligand displacement assay an active substance lowers the binding of a labelled ligand.

Assay [2] deals with T2, D(2) dopamine receptor (Homo sapiens, UniProt P14416). Kind of assay: Displacement of [3H]spiperone from human dopamine D2L receptor expressed in human HEK293 cells. The format is cell-based. Put shortly:
as §1

Another assay concerns the target D(1B) dopamine receptor (Homo sapiens, UniProt P21918). Kind of assay: Displacement of [3H]SCH23390 from human dopamine D5 receptor expressed in human HEK293 cells. The format is cell-based. Put shortly:
as §1

Assay [3] concerns the target T2, D(2) dopamine receptor. The assay can be described thus: Antagonist activity at human dopamine D2L receptor expressed in HEK293 cells assessed inhibition of as quinpirole-induced Ca2+ influx by fluorescence analysis. The format is functional, cell-based. Put shortly:
(§2)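 HEK293 cells stably expressing the relevant dopamine receptor were loaded with a fluorescent dye and preincubated with rising concentrations of test compound. Agonist was then added: SKF 38393 for D1, quinpirole for D2. Ca2+-induced fluorescence was read on a microplate reader.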

Assay [4] concerns the target T1, D(1A) dopamine receptor. Kind of assay: Antagonist activity at human dopamine D1 receptor expressed in HEK293 cells assessed as inhibition of SKF38393-induced Ca2+ influx by fluorescence analysis. The format is functional, cell-based. The essentials:
as §2

Another assay has as its target T3, D(4) dopamine receptor (Homo sapiens, UniProt P21917).
T3 sequence (P21917 whole entry): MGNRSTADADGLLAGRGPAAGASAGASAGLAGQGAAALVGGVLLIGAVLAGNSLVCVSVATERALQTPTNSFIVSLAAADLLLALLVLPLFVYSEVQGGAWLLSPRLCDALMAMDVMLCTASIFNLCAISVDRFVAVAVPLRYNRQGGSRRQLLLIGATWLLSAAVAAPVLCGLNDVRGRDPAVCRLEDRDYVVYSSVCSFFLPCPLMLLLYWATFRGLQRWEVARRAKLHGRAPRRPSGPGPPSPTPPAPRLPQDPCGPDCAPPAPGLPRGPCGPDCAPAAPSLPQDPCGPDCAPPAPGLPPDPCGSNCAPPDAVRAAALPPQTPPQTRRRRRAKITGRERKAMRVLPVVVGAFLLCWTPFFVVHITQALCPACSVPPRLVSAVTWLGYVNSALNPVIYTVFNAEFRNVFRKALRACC
Kind of assay: Displacement of [3H]spiperone from human dopamine D4.4 receptor expressed in CHO cells. The format is cell-based. The essentials:
as §1

Chain of D(1B) dopamine receptor (P21918 whole entry): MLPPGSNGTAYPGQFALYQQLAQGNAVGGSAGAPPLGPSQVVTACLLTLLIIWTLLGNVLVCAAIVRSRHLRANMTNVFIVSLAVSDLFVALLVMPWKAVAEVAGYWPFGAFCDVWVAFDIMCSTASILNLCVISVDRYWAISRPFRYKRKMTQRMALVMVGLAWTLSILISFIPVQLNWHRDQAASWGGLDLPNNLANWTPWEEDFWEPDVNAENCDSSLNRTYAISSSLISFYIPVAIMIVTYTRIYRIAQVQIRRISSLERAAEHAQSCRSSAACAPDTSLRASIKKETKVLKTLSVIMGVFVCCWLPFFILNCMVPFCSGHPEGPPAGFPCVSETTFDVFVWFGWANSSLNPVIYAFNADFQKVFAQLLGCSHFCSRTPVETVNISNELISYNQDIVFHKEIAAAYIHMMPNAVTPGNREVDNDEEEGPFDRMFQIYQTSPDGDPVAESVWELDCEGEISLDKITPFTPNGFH
Chain of D(3) dopamine receptor (P35462 whole entry): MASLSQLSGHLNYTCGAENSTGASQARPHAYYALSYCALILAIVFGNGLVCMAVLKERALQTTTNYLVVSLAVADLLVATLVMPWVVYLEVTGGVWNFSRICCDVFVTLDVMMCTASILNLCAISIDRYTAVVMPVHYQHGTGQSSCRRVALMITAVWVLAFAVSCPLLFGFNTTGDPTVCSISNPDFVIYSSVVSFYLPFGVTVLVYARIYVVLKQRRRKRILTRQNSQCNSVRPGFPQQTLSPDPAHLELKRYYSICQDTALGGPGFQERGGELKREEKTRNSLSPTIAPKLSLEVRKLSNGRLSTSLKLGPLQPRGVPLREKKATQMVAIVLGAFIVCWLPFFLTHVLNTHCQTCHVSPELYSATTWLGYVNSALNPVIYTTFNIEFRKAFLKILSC
T2 sequence (P14416 whole entry): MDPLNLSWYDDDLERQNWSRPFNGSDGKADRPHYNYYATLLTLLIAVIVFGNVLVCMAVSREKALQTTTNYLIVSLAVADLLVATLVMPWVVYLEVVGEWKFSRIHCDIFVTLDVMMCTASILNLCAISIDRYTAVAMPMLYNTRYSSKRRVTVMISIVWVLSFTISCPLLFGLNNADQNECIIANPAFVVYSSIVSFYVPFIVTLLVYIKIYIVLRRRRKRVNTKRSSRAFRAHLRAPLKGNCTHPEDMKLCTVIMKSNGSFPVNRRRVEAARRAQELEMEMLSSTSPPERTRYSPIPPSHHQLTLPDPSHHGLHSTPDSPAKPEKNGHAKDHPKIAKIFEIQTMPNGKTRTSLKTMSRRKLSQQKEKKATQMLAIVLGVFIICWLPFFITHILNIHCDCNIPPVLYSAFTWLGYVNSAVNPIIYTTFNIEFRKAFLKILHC

By pKi is commonly meant −log10 of the Ki, conventionally taken in molar units. A high value points to a small Ki. As for `C[C@@H]1Cc2c([nH]c3ccccc23)Cc2ccccc2CCN1C`, the pKi at D(3) dopamine receptor is under 5.00; on D(1A) dopamine receptor [1], 6.19; on D(2) dopamine receptor [2], under 5.00; at D(1B) dopamine receptor, 6.41; at D(4) dopamine receptor it was under 5.00. Besides, the inhibition entry at D(2) dopamine receptor [3] and at D(1A) dopamine receptor [4] was “Active” throughout.

For `CN1CCc2ccccc2Cc2[nH]c3ccccc3c2CC1C(=O)O` (racemic), the negative-log Ki (pKi) was under 5.00 at D(3) dopamine receptor; under 5.00 at D(1A) dopamine receptor [1]; under 5.00 at D(2) dopamine receptor [2]; 6.18 on D(1B) dopamine receptor; under 5.00 on D(4) dopamine receptor. For the same compound, the inhibition entry on D(2) dopamine receptor [3] and on D(1A) dopamine receptor [4] was “Active” throughout.

With `CN1CCc2ccccc2Cc2[nH]c3ccccc3c2C[C@H]1CO`, the pKi was 5.33 on D(3) dopamine receptor; 6.94 on D(1A) dopamine receptor [1]; 5.53 on D(2) dopamine receptor [2]; 7.04 on D(1B) dopamine receptor; 5.31 on D(4) dopamine receptor. Besides, the inhibition result on D(2) dopamine receptor [3] and on D(1A) dopamine receptor [4] was “Active” in each case.

Take `C[C@H]1Cc2c([nH]c3ccccc23)Cc2ccccc2CCN1C`: the pKi is 6.52 on D(3) dopamine receptor; 8.21 at D(1A) dopamine receptor [1]; 7.07 on D(2) dopamine receptor [2]; 8.36 at D(1B) dopamine receptor; 7.19 at D(4) dopamine receptor. In addition, the inhibition entry on D(2) dopamine receptor [3] and on D(1A) dopamine receptor [4] was “Active” in each case.

Turning to `CN1CCc2ccccc2Cc2[nH]c3ccccc3c2C[C@@H]1CO`, the pKi is 6.17 at D(3) dopamine receptor; 7.99 on D(1A) dopamine receptor [1]; 6.57 at D(2) dopamine receptor [2]; 7.94 on D(1B) dopamine receptor; 6.39 at D(4) dopamine receptor. Besides, the inhibition result on D(2) dopamine receptor [3] and at D(1A) dopamine receptor [4] was “Active” in each case.
